Results: ChEMBL document CHEMBL4715791, “Enhancing Therapeutic Efficacy of Cisplatin by Blocking DNA Damage Repair” (ACS Med Chem Lett, 2016)
Active and inactive are the calls of the source. The rule behind the calls is not given here.

Tests used:
HeLa [1] = assay: Antagonistic anticancer activity against human HeLa cells assessed as combination index at cisplatin to compound ratio of 1:0.3 measured after 48 to 72 hrs by MTT based Chou-Talalay method; assay type: functional; conditions: time 48-72 hrs
How it was run: (§1)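 Cisplatin and compound given together at fixed molar ratios. Viability read by MTT. Combination index computed at 50% inhibition (CI50); below 1 = synergism, 1 = additivity, above 1 = antagonism. Tested at 24, 48 and 72 h incubation.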

HeLa [2] = assay: Effect on total ERK level in human HeLa cells at 2.5 uM measured after 24 hrs in presence of cisplatin by Hoechst staining based immunofluorescence assay; assay type: functional, cell-based
HeLa [3] = assay: Inhibition of PP2A in human HeLa cells assessed as increase in phosphorylated ERK expression level at 2.5 uM measured after 24 hrs by Western blot analysis; assay type: cell-based
How it was run: (§2)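 HeLa cells exposed 24 h to cisplatin, compound or the combination. P-Akt and P-ERK read by Western blot.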

HeLa [4] = assay: Effect on total ERK level in human HeLa cells at 2.5 uM measured after 24 hrs by Hoechst staining based immunofluorescence assay; assay type: functional, cell-based
HeLa [5] = assay: Induction of cell cycle arrest in human HeLa cells assessed as accumulation at S phase at 6.8 uM measured after 24 hrs by propidium iodide/RNase staining based flow cytometry (reference value: 27.21 %); assay type: functional
HeLa [6] = assay: Inhibition of PP2A in human HeLa cells assessed as enzyme activity at 10 uM measured after 3 hrs in presence of cisplatin by malachite green phosphatase assay relative to control; assay type: cell-based; set-up: scale not given: the % may be the effect or the level left
How it was run: (§3)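 PP2A activity measured in HeLa cells after 3 h exposure to compound, alone or combined with cisplatin. Activity expressed as % of untreated control.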

HeLa [7] = assay: Induction of apoptosis in human HeLa cells assessed as late apoptotic cells at 6.8 uM measured after 24 hrs by annexinV-FITC/propidium iodide staining based flow cytometry relative to control; assay type: functional
HeLa [8] = assay: Inhibition of PP2A in human HeLa cells assessed as increase in phosphorylated ERK expression level at 2.5 uM measured after 24 hrs in presence of cisplatin by Hoechst staining based immunofluorescence assay; assay type: cell-based
HeLa [9] = assay: Synergistic anticancer activity against human HeLa cells assessed as combination index at cisplatin to compound ratio of 1:1 measured after 24 to 72 hrs by MTT based Chou-Talalay method; assay type: functional; conditions: time 24-72 hrs; how it was run: as §1
A549 [10] = assay: Induction of cell cycle arrest in human A549 cells assessed as accumulation at G2/M phase at 32.7 uM measured after 24 hrs by propidium iodide/RNase staining based flow cytometry (reference value: 11.7 %); assay type: functional
[11] = Potentiation of cisplatin-induced antitumor activity against mouse U14 cells implanted in Kunming mouse assessed as tumor volume at 1.5 mg/kg, ip administered on day 2, 5, 8 cotreated with cisplatin at 5 mg/kg, ip on day 1, 4, 7 and measured at day 10 by caliper method (reference value: 178 +/- 33 mm3); assay type: functional; conditions: time 10 day
How it was run: (§4)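 KM mice bearing subcutaneous U14 mouse cervical cancer xenografts. Groups received saline, cisplatin 5 mg/kg, compound 1.5 mg/kg, or both (1:1 molar ratio). Relative tumor volume followed over about 2 weeks.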

A549 [12] = assay: Induction of cell cycle arrest in human A549 cells assessed as accumulation at S phase at 32.7 uM measured after 24 hrs by propidium iodide/RNase staining based flow cytometry (reference value: 27.5 %); assay type: functional
HeLa [13] = assay: Synergistic anticancer activity against human HeLa cells assessed as combination index at cisplatin to compound ratio of 1:0.5 measured after 24 hrs by MTT based Chou-Talalay method; assay type: functional; how it was run: as §1
A549 [14] = assay: Potentiation of cisplatin-induced cell cycle arrest in human A549 cells assessed as accumulation at G2/M phase at 32.7 uM measured after 24 hrs in presence of cisplatin by propidium iodide/RNase staining based flow cytometry (reference value: 36.13 %); assay type: functional
A549 [15] = assay: Potentiation of cisplatin-induced apoptosis in human A549 cells at 32.7 uM measured after 24 hrs in presence of cisplatin by annexinV-FITC/propidium iodide staining based flow cytometry (reference value: 36.9%); assay type: functional
A549 [16] = assay: Potentiation of cisplatin-induced cell cycle arrest in human A549 cells assessed as accumulation at G1 phase at 32.7 uM measured after 24 hrs in presence of cisplatin by propidium iodide/RNase staining based flow cytometry (reference value: 42.35%); assay type: functional
A549 [17] = assay: Potentiation of cisplatin-induced cell cycle arrest in human A549 cells assessed as accumulation at S phase at 32.7 uM measured after 24 hrs in presence of cisplatin by propidium iodide/RNase staining based flow cytometry (reference value: 21.52 %); assay type: functional
HeLa [18] = assay: Antagonistic anticancer activity against human HeLa cells assessed as combination index at cisplatin to compound ratio of 1:2 measured after 48 to 72 hrs by MTT based Chou-Talalay method; assay type: functional; conditions: time 48-72 hrs; how it was run: as §1
A549 [19] = assay: Synergistic anticancer activity against human A549 cells assessed as combination index at cisplatin:compound ratio of 1:0.5 to 1:3 measured after 24 hrs in presence of cisplatin by MTT based Chou-Talalay method; assay type: functional; how it was run: as §1
HeLa [20] = assay: Potentiation of cisplatin-induced cell cycle arrest in human HeLa cells assessed as accumulation at G2/M phase at 6.8 uM measured after 24 hrs in presence of cisplatin by propidium iodide/RNase staining based flow cytometry (reference value: 11.69 %); assay type: functional
HeLa [21] = assay: Potentiation of cisplatin-induced cell cycle arrest in human HeLa cells assessed as accumulation at G1 phase at 6.8 uM measured after 24 hrs in presence of cisplatin by propidium iodide/RNase staining based flow cytometry (reference value: 61.13 %); assay type: functional
A549 [22] = assay: Anticancer activity against human A549 cells assessed as reduction in cell viability measured after 24 to 72 hrs by MTT assay; assay type: functional, cell-based; conditions: time 24-72 hrs
How it was run: (§5)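 MTT viability assay in HeLa and A549 cells, with concentration- and time-dependent exposures.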

HeLa [23] = assay: Inhibition of PP2A in human HeLa cells assessed as increase in phosphorylated ERK expression level at 2.5 uM measured after 24 hrs by Hoechst staining based immunofluorescence assay; assay type: cell-based
HeLa [24] = assay: Potentiation of cisplatin-induced apoptosis in human HeLa cells assessed as late apoptotic cells at 6.8 uM measured after 24 hrs in presence of cisplatin by annexinV-FITC/propidium iodide staining based flow cytometry (reference value: 54%); assay type: functional
HeLa [25] = assay: Inhibition of PP2A in human HeLa cells assessed as increase in phosphorylated Akt expression level at 2.5 uM measured after 24 hrs by Hoechst staining based immunofluorescence assay; assay type: cell-based
HeLa [26] = assay: Effect on total Akt expression in human HeLa cells at 2.5 uM measured after 24 hrs in presence of cisplatin by Hoechst staining based immunofluorescence assay; assay type: functional, cell-based
[27] = Toxicity in Kunming mouse implanted with mouse U14 cells assessed as reduction in body weight at 1.5 mg/kg, ip administered on day 2, 5, 8 cotreated with cisplatin at 5 mg/kg, ip on day 1, 4, 7 and measured after 1 week; assay type: organism-based; conditions: in vivo, 168 h, time 1 weeks
How it was run: (§6)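 U14-xenografted KM mice given saline, cisplatin 5 mg/kg, compound 1.5 mg/kg or both. Body weight monitored as a measure of systemic toxicity.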

HeLa [28] = assay: Effect on tubulin expression in human HeLa cells at 2.5 uM measured after 24 hrs in presence of cisplatin by DAPI staining based immunofluorescence assay
HeLa [29] = assay: Effect on tubulin expression in human HeLa cells at 2.5 uM measured after 24 hrs by Hoechst staining based immunofluorescence assay; assay type: functional, cell-based
A549 [30] = assay: Induction of apoptosis in human A549 cells at 32.7 uM measured after 24 hrs by annexinV-FITC/propidium iodide staining based flow cytometry relative to control; assay type: functional
[31] = Toxicity in Kunming mouse implanted with mouse U14 cells assessed as reduction in body weight at 1.5 mg/kg, ip administered on day 2, 5, 8 cotreated with cisplatin at 5 mg/kg, ip on day 1, 4, 7 and measured after 2 weeks; assay type: organism-based; conditions: in vivo, 336 h; how it was run: as §6
HeLa [32] = assay: Potentiation of cisplatin-induced cell cycle arrest in human HeLa cells assessed as accumulation at S phase at 6.8 uM measured after 24 hrs in presence of cisplatin by propidium iodide/RNase staining based flow cytometry (reference value: 27.18 %); assay type: functional
HeLa [33] = assay: Inhibition of PP2A in human HeLa cells assessed as increase in phosphorylated Akt expression level at 2.5 uM measured after 24 hrs in presence of cisplatin by Hoechst staining based immunofluorescence assay; assay type: cell-based
[34] = Toxicity in Kunming mouse implanted with mouse U14 cells assessed as change in body weight at 1.5 mg/kg, ip administered on day 2, 5, 8; assay type: organism-based; conditions: in vivo, 72 h, time 3 day; how it was run: as §6
HeLa [35] = assay: Induction of apoptosis in human HeLa cells assessed as early apoptotic cells at 6.8 uM measured after 24 hrs by annexinV-FITC/propidium iodide staining based flow cytometry relative to control; assay type: functional
HeLa [36] = assay: Inhibition of PP2A in human HeLa cells assessed as enzyme activity at 10 uM measured after 3 hrs by malachite green phosphatase assay relative to control; assay type: cell-based; set-up: scale not given: the % may be the effect or the level left; how it was run: as §3
HeLa [37] = assay: Induction of cell cycle arrest in human HeLa cells assessed as accumulation at G2/M phase at 6.8 uM measured after 24 hrs by propidium iodide/RNase staining based flow cytometry (reference value: 10.52 %); assay type: functional
HeLa [38] = assay: Effect on total Akt expression in human HeLa cells at 2.5 uM measured after 24 hrs by Hoechst staining based immunofluorescence assay; assay type: functional, cell-based
A549 [39] = assay: Induction of cell cycle arrest in human A549 cells assessed as accumulation at G1 phase at 32.7 uM measured after 24 hrs by propidium iodide/RNase staining based flow cytometry (reference value: 60.8 %); assay type: functional
U14 [40] = assay: Antitumor activity against mouse U14 cells implanted in Kunming mouse assessed as tumor growth inhibition at 1.5 mg/kg, ip administered on day 2, 5, 8 measured after 1 week by caliper method; assay type: functional, organism-based; conditions: time 1.0 weeks; how it was run: as §4
HeLa [41] = assay: Inhibition of PP2A in human HeLa cells assessed as increase in phosphorylated AKT expression level at 2.5 uM measured after 24 hrs by Western blot analysis; assay type: cell-based; how it was run: as §2
U14 [42] = assay: Antitumor activity against mouse U14 cells implanted in Kunming mouse assessed as tumor growth inhibition at 1.5 mg/kg, ip administered on day 2, 5, 8 measured after 2 weeks by caliper method; assay type: functional, organism-based; how it was run: as §4
HeLa [43] = assay: Anticancer activity against human HeLa cells assessed as reduction in cell viability at 1 to 100 uM by MTT assay; assay type: functional, cell-based; conditions: dose 1-100 µM, time 24-72 hrs, TDE = time-dependent effect
HeLa [44] = assay: Induction of cell cycle arrest in human HeLa cells assessed as accumulation at G1 phase at 6.8 uM measured after 24 hrs by propidium iodide/RNase staining based flow cytometry (reference value: 62.27 %); assay type: functional
HeLa [45] = assay: Anticancer activity against human HeLa cells assessed as reduction in cell viability measured after 24 to 72 hrs by MTT assay; assay type: functional, cell-based; conditions: dose 1-100 µM, time 24-72 hrs; how it was run: as §5
HeLa [46] = assay: Potentiation of cisplatin-induced apoptosis in human HeLa cells assessed as early apoptotic cells at 6.8 uM measured after 24 hrs in presence of cisplatin by annexinV-FITC/propidium iodide staining based flow cytometry (reference value: 4.8%); assay type: functional

CC(C)(C)OC(=O)N1CCN(C(=O)C2C3CCC(O3)C2C(=O)O)CC1 (stereo unspecified)
CI50 (HeLa [1]): >1 | Activity (HeLa [2]): inactive | inhibition (HeLa [3]): Active | Activity (HeLa [4]): inactive | Activity (HeLa [5]): 34.21% | Activity (HeLa [6]): 86% | Activity (HeLa [7]): 21.8% | inhibition (HeLa [8]): Active | CI50 (HeLa [9]): <1 | Activity (A549 [10]): 11.32% | Activity [11]: 97 mm3 | Activity (A549 [12]): 36.61% | CI50 (HeLa [13]): <1 | Activity (A549 [14]): 15.34% | Activity (A549 [15]): 41.5% | Activity (A549 [16]): 38.95% | Activity (A549 [17]): 45.71% | CI50 (HeLa [18]): >1 | CI50 (A549 [19]): <1 | Activity (HeLa [20]): 31.46% | Activity (HeLa [21]): 40.67% | Activity (A549 [22]): Active | inhibition (HeLa [23]): Active | Activity (HeLa [24]): 64.1% | inhibition (HeLa [25]): Active | Activity (HeLa [26]): inactive | Activity [27]: Toxic | Activity (HeLa [28]): inactive | Activity (HeLa [29]): inactive | Activity (A549 [30]): 35.5% | Activity [31]: Non-Toxic | Activity (HeLa [32]): 27.87% | inhibition (HeLa [33]): Active | Activity [34]: Toxic | Activity (HeLa [35]): 5.4% | Activity (HeLa [36]): 78.5% | Activity (HeLa [37]): 23.28% | Activity (HeLa [38]): inactive | Activity (A549 [39]): 52.07% | growth inhibition (GI) (U14 [40]): inactive | inhibition (HeLa [41]): Active | growth inhibition (GI) (U14 [42]): Active | Activity (HeLa [43]): Tde | Activity (HeLa [44]): 42.51% | Activity (HeLa [45]): Dose-dependent effect | Activity (HeLa [46]): 6.4%
